Measurements as given in ChEMBL document CHEMBL1150393, “Evaluation of radiolabeled (hetero)aromatic analogues of N-(2-diethylaminoethyl)-4-iodobenzamide for imaging and targeted radionuclide therapy of melanoma” (J Med Chem, 2008).

Key:
Settings in all cases: in vivo
[1] = tested on: Pancreas; test: Biodistribution in pancreas of C57BL/6 mouse bearing mouse B16-F0 cells at 0.74 to 0.92 MBq, iv after 1 hr; type: ADME, organism-based
Procedure, shortened: (§1)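 Male C57BL6 mice with s.c. left-flank B16-F0 melanoma (5 × 10⁵ cells in PBS). Two mice per time point frozen in liquid nitrogen after CO₂ sacrifice. Eight 40 µm whole-body cryosections per mouse read by multiwire proportional counter. cpm/mm² converted to kBq/g and expressed as %ID/g.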

[2] = Ratio of drug level in tumor to liver of C57BL/6 mouse bearing mouse B16-F0 cells at 0.74 to 0.92 MBq, iv after 6 hrs; type: ADME, organism-based
Procedure, shortened: (§2)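 Tumour and organ radioactive concentrations came from whole-body cryosection counting (40 µm slices, eight per mouse, two mice per time) after tail-vein injection of the [¹²⁵I]-labelled compound (0.1 µmol) into male C57BL6 mice bearing s.c. B16-F0 melanoma. Each value is the ratio of the tumour concentration to the organ concentration.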

[3] = tested on: Thyroid gland; test: Biodistribution in thyroid of C57BL/6 mouse bearing mouse B16-F0 cells at 0.74 to 0.92 MBq, iv after 3 hrs; type: ADME, organism-based
Procedure, shortened: (§3)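 [¹²⁵I]-labelled compound given iv by tail vein (0.1 µmol per mouse) to male C57BL6 mice bearing s.c. B16-F0 flank tumours (5 × 10⁵ cells in PBS). Two mice per time point were killed by CO₂, frozen in liquid nitrogen and cut into 40 µm cryosections, eight slices per mouse. Slice radioactivity was read on a multiwire proportional counter, converted to kBq/g and reported as %ID/g.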

[4] = Ratio of drug level in tumor to lung of C57BL/6 mouse bearing mouse B16-F0 cells at 0.74 to 0.92 MBq, iv after 6 hrs; type: ADME, organism-based; procedure, shortened: as §2
[5] = Biodistribution in Stomach content of C57BL/6 mouse bearing mouse B16-F0 cells at 0.74 to 0.92 MBq, iv after 1 hr; type: ADME, organism-based; procedure, shortened: as §1
[6] = Biodistribution in Stomach content of C57BL/6 mouse bearing mouse B16-F0 cells at 0.74 to 0.92 MBq, iv after 24 hrs; type: ADME, organism-based; procedure, shortened: as §1
[7] = tested on: Blood; test: Biodistribution in blood of C57BL/6 mouse bearing mouse B16-F0 cells at 0.74 to 0.92 MBq, iv after 3 hrs; type: ADME, organism-based; procedure, shortened: as §1
[8] = tested on: Kidney; test: Biodistribution in kidney of C57BL/6 mouse bearing mouse B16-F0 cells at 0.74 to 0.92 MBq, iv after 6 hrs; type: ADME, organism-based; procedure, shortened: as §1
[9] = tested on: Spleen; test: Biodistribution in spleen of C57BL/6 mouse bearing mouse B16-F0 cells at 0.74 to 0.92 MBq, iv after 6 hrs; type: ADME, organism-based; procedure, shortened: as §3
[10] = Biodistribution in intestinal content of C57BL/6 mouse bearing mouse B16-F0 cells at 0.74 to 0.92 MBq, iv after 3 hrs; type: ADME, organism-based; procedure, shortened: as §1
[11] = Biodistribution in tumor of C57BL/6 mouse bearing mouse B16-F0 cells at 0.74 to 0.92 MBq, iv after 24 hrs; type: ADME, organism-based, Neoplasm; procedure, shortened: as §3
[12] = Biodistribution in uvea of C57BL/6 mouse bearing mouse B16-F0 cells at 0.74 to 0.92 MBq, iv after 72 hrs; type: ADME, organism-based, Uveal tract; procedure, shortened: as §3
[13] = tested on: Lung; test: Biodistribution in lung of C57BL/6 mouse bearing mouse B16-F0 cells at 0.74 to 0.92 MBq, iv after 1 hr; type: ADME, organism-based; procedure, shortened: as §1
[14] = tested on: Liver; test: Biodistribution in liver of C57BL/6 mouse bearing mouse B16-F0 cells at 0.74 to 0.92 MBq, iv after 3 hrs; type: ADME, organism-based; procedure, shortened: as §1
[15] = Ratio of drug level in tumor to liver of C57BL/6 mouse bearing mouse B16-F0 cells at 0.74 to 0.92 MBq, iv after 3 hrs; type: ADME, organism-based; procedure, shortened: as §2
[16] = tested on: Spleen; test: Biodistribution in spleen of C57BL/6 mouse bearing mouse B16-F0 cells at 0.74 to 0.92 MBq, iv after 3 hrs; type: ADME, organism-based; procedure, shortened: as §3
[17] = Ratio of drug level in tumor to brain of C57BL/6 mouse bearing mouse B16-F0 cells at 0.74 to 0.92 MBq, iv after 1 hr; type: ADME, organism-based; procedure, shortened: as §2
[18] = tested on: Muscle tissue; test: Biodistribution in muscle of C57BL/6 mouse bearing mouse B16-F0 cells at 0.74 to 0.92 MBq, iv after 6 hrs; type: ADME, organism-based; procedure, shortened: as §1
[19] = Biodistribution in Stomach content of C57BL/6 mouse bearing mouse B16-F0 cells at 0.74 to 0.92 MBq, iv after 6 hrs; type: ADME, organism-based; procedure, shortened: as §1
[20] = Biodistribution in tumor of C57BL/6 mouse bearing mouse B16-F0 cells at 0.74 to 0.92 MBq, iv after 6 hrs; type: ADME, organism-based, Neoplasm; procedure, shortened: as §3
[21] = tested on: Thyroid gland; test: Biodistribution in thyroid of C57BL/6 mouse bearing mouse B16-F0 cells at 0.74 to 0.92 MBq, iv after 6 hrs; type: ADME, organism-based; procedure, shortened: as §3
[22] = Ratio of drug level in tumor to brain of C57BL/6 mouse bearing mouse B16-F0 cells at 0.74 to 0.92 MBq, iv after 3 hrs; type: ADME, organism-based; procedure, shortened: as §2
[23] = Biodistribution in uvea of C57BL/6 mouse bearing mouse B16-F0 cells at 0.74 to 0.92 MBq, iv after 6 hrs; type: ADME, organism-based, Uveal tract; procedure, shortened: as §3
[24] = Biodistribution in tumor of C57BL/6 mouse bearing mouse B16-F0 cells at 0.74 to 0.92 MBq, iv after 3 hrs; type: ADME, organism-based, Neoplasm; procedure, shortened: as §3
[25] = Biodistribution in uvea of C57BL/6 mouse bearing mouse B16-F0 cells at 0.74 to 0.92 MBq, iv after 1 hr; type: ADME, organism-based, Uveal tract; procedure, shortened: as §3
[26] = Drug excretion in mouse B16-F0 cells bearing C57BL/6 mouse urine at 0.74 to 0.92 MBq, iv after 72 hrs; type: ADME, organism-based
Procedure, shortened: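 Urine was collected from two B16-F0 tumour-bearing C57BL6 mice for up to 72 h after iv tail-vein injection of the [¹²⁵I]-labelled compound (0.1 µmol). Samples were counted to give cumulative urinary excretion as %ID.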

[27] = tested on: Liver; test: Biodistribution in liver of C57BL/6 mouse bearing mouse B16-F0 cells at 0.74 to 0.92 MBq, iv after 6 hrs; type: ADME, organism-based; procedure, shortened: as §1
[28] = Ratio of drug level in tumor to liver of C57BL/6 mouse bearing mouse B16-F0 cells at 0.74 to 0.92 MBq, iv after 1 hr; type: ADME, organism-based; procedure, shortened: as §2
[29] = tested on: Blood; test: Biodistribution in blood of C57BL/6 mouse bearing mouse B16-F0 cells at 0.74 to 0.92 MBq, iv after 1 hr; type: ADME, organism-based; procedure, shortened: as §1
[30] = tested on: Lung; test: Biodistribution in lung of C57BL/6 mouse bearing mouse B16-F0 cells at 0.74 to 0.92 MBq, iv after 6 hrs; type: ADME, organism-based; procedure, shortened: as §1
[31] = Biodistribution in Stomach content of C57BL/6 mouse bearing mouse B16-F0 cells at 0.74 to 0.92 MBq, iv after 3 hrs; type: ADME, organism-based; procedure, shortened: as §1
[32] = Ratio of drug level in tumor to liver of C57BL/6 mouse bearing mouse B16-F0 cells at 0.74 to 0.92 MBq, iv after 24 hrs; type: ADME, organism-based; procedure, shortened: as §2
[33] = tested on: Liver; test: Biodistribution in liver of C57BL/6 mouse bearing mouse B16-F0 cells at 0.74 to 0.92 MBq, iv after 24 hrs; type: ADME, organism-based; procedure, shortened: as §1
[34] = tested on: Muscle tissue; test: Biodistribution in muscle of C57BL/6 mouse bearing mouse B16-F0 cells at 0.74 to 0.92 MBq, iv after 3 hrs; type: ADME, organism-based; procedure, shortened: as §1

| SMILES | Drug uptake [1] | Ratio [2] | Drug uptake [3] | Ratio [4] | Drug uptake [5] | Drug uptake [7] | Drug uptake [8] | Drug uptake [10] | Drug uptake [11] | Drug uptake [12] | Drug uptake [13] | Drug uptake [14] | Ratio [15] | Ratio [17] | Drug uptake [19] | Drug uptake [20] | Drug uptake [21] | Ratio [22] | Drug uptake [23] | Drug uptake [24] | other results |
| --- | --- | --- | --- | --- | --- | --- | --- | --- | --- | --- | --- | --- | --- | --- | --- | --- | --- | --- | --- | --- | --- |
| CCN(CC)CCNC(=O)c1ccc([125I])nc1.Cl.Cl | 3.94 % ID/g | 3.33 | 59.09 % ID/g | 2.17 | 34.8 % ID/g | 4.22 % ID/g | 3.5 % ID/g | 4.94 % ID/g | 2.7 % ID/g | 2.54 % ID/g | 7.59 % ID/g | 3.01 % ID/g | 3.08 | 24.2 | 50.21 % ID/g | 7 % ID/g | 7.92 % ID/g | 42.14 | 11.5 % ID/g | 9.3 % ID/g | Drug uptake [6]: 1.46 % ID/g; Drug uptake [9]: 2.35 % ID/g; Drug uptake [16]: 2.68 % ID/g; Drug uptake [18]: 0.53 % ID/g; Drug uptake [25]: 16.66 % ID/g; Activity [26]: 67.3%; Drug uptake [27]: 2.09 % ID/g; Ratio [28]: 3.01; Drug uptake [29]: 6.67 % ID/g; Drug uptake [30]: 3.21 % ID/g; Drug uptake [31]: 42.71 % ID/g |
| CCN(CC)CCNC(=O)c1cnc2cc([125I])ccc2n1.Cl.Cl | 7.6 % ID/g | 5.4 | 39.76 % ID/g | 9.13 | 24.33 % ID/g | 2.91 % ID/g | 7.69 % ID/g | 17.45 % ID/g | 21.7 % ID/g | 25.26 % ID/g | 7.83 % ID/g | 8.87 % ID/g | 3.12 | 7.26 | 21.09 % ID/g | 40.7 % ID/g | 83.77 % ID/g | 26.87 | 32.3 % ID/g | 27.7 % ID/g | Ratio [32]: 14.54; Drug uptake [16]: 4.69 % ID/g; Drug uptake [18]: 0.87 % ID/g; Drug uptake [33]: 1.49 % ID/g; Drug uptake [25]: 33.82 % ID/g; Activity [26]: 70.2%; Drug uptake [27]: 7.53 % ID/g; Ratio [28]: 1.29; Drug uptake [29]: 3.45 % ID/g; Drug uptake [30]: 4.46 % ID/g; Drug uptake [34]: 0.86 % ID/g; Drug uptake [31]: 20.33 % ID/g |
| CCN(CC)CCNC(=O)c1cc2c([125I])cccc2cn1.Cl.Cl | 2.39 % ID/g | 5.14 | 35.71 % ID/g | 3.86 | 23.01 % ID/g | 2.65 % ID/g | 2.11 % ID/g | 68.64 % ID/g | 7.1 % ID/g | 9.73 % ID/g | 3.68 % ID/g | 2.02 % ID/g | 3.52 | 24.23 | 28.44 % ID/g | 7.9 % ID/g | 48.93 % ID/g | 79.11 | 18.02 % ID/g | 7.1 % ID/g | Drug uptake [6]: 0.75 % ID/g; Ratio [32]: 16.4; Drug uptake [33]: 0.43 % ID/g; Drug uptake [25]: 18.08 % ID/g; Activity [26]: 49.9%; Drug uptake [27]: 1.54 % ID/g; Ratio [28]: 1.88; Drug uptake [29]: 2.15 % ID/g; Drug uptake [30]: 2.05 % ID/g; Drug uptake [34]: 0.43 % ID/g; Drug uptake [31]: 19.05 % ID/g |
